# The source made the active and inactive calls. No cut-off for these calls is given here.
# Columns and labels:
# [1] = test system: Human immunodeficiency virus 1; experiment: Reactivation of HIV-1 latent proviruses in Th17 resting memory T cells after PRC2 KD infected with vesicular stomatitis virus G-pseudotyped HIV-1 at 10 nM by FACS analysis; format: functional
# Summary of the method: (§1)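 Naive CD4+ T cells from healthy-donor PBMCs were activated with CD3/CD28 beads, polarized to Th17, and infected with VSV-G-pseudotyped Nef+ HIV-1 expressing CD8a-d2EGFP. Infected cells were CD8a-selected and made quiescent for 2 weeks in IL-2 (15 IU/ml) plus IL-23 ([…]). Cells were then exposed to compound for 96 h. Nef and pSer175-CDK9 were read by FACS, and viability by propidium iodide.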
# [2] = test system: Human immunodeficiency virus 1; experiment: Reactivation of latent proviruses in human Th17 cells infected with HIV-1 assessed as Nef and pSer175-CDK9 levels at 100 nM after 72 hrs by FACS analysis; format: functional
# Summary of the method: (§2)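 Th17 cells exposed to inhibitor (100 nM) for 72 h, then infected with HIV-1. Infected cells kept under low-cytokine conditions to enter quiescence, with drug replenished every 72 h. On day 26, cells washed free of drug and induced with CD3/CD28 beads, IL-15 (50 ng/ml) or ConA (5 µg/ml). Nef and pSer175-CDK9 read by FACS; DMSO-pretreated control.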
# [3] = test system: Human immunodeficiency virus 1; experiment: Reactivation of quiescent HIV-1 infected in human Th17 cells stimulated by IL-15 treated at 100 nM for 72 hrs followed by viral infection replenishment of drug medium every 72 hrs for 26 days by FACS analysis relative to control; format: functional; summary of the method: as §2
# [4] = test system: Human immunodeficiency virus 1; experiment: Reactivation of HIV-1 latent proviruses in Th17 resting memory T cells by measuring pSer175 CDK9 level treated at 10 nM for 96 hrs by FACS analysis (reference value: 1.59%); format: functional
# [5] = test system: Human immunodeficiency virus 1; experiment: Reactivation of HIV-1 latent proviruses in Th17 resting memory T cells by measuring pSer175 CDK9 level treated at 100 nM for 96 hrs by FACS analysis (reference value: 1.59%); format: functional; summary of the method: as §1
# [6] = test system: Human immunodeficiency virus 1; experiment: Reactivation of HIV-1 latent proviruses in Th17 resting memory T cells by measuring pSer175 CDK9 level treated at 1 uM for 96 hrs by FACS analysis (reference value: 1.59%); format: functional; summary of the method: as §1
# [7] = test system: Human immunodeficiency virus 1; experiment: Reactivation of HIV-1 infected in human Jurkat cells at 1 uM measured after 7 days by FACS analysis relative to control; format: functional; conditions: time 7 day
# Summary of the method: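 E4 Jurkat cells carrying latent d2EGFP HIV-1, infected with shRNA or CRISPR-Cas9 lentivirus. Seven days post-infection, stimulated overnight with SAHA (1 µM), anti-CD3 (0.125 µg/ml) plus anti-CD28 (1 µg/ml), or TNF-α (1 ng/ml). d2EGFP-positive cells quantified by FACS. Three separate experiments, SEM.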
# [8] = test system: Human immunodeficiency virus 1; experiment: Antiviral activity against HIV-1 in human Jurkat T cells assessed as reduction GFP positive cells at 1 uM for 18 hrs; format: functional, organism-based
# Summary of the method: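 Jurkat E6 cells pretreated overnight with inhibitor (5 µM; DZNep 5 or 10 µM; phenelzine 250 µM), washed twice with PBS, then spinoculated with VSV-G-pseudotyped HIV-1 (d2EGFP-Nef). Three days later, silent proviruses induced with 1 µM SAHA for 18 h. d2EGFP measured by FACS. Relative silencing is the % silent virus (SAHA-stimulated minus untreated GFP+), divided by scrambled/untreated control. Two independent experiments, SEM.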
# [9] = test system: Human immunodeficiency virus 1; experiment: Reactivation of HIV-1 latent proviruses in Th17 resting memory T cells by measuring pSer175 CDK9 level treated at 10 nM for 96 hrs by FACS analysis (reference value: 0.76%); format: functional
# [10] = test system: Human immunodeficiency virus 1; experiment: Reactivation of HIV-1 latent proviruses in Th17 resting memory T cells by measuring pSer175 CDK9 level treated at 100 nM for 96 hrs by FACS analysis (reference value: 0.76%); format: functional; summary of the method: as §1
# [11] = test system: Human immunodeficiency virus 1; experiment: Reactivation of HIV-1 latent proviruses in Th17 resting memory T cells by measuring pSer175 CDK9 level treated at 1 uM for 96 hrs by FACS analysis (reference value: 0.76%); format: functional; summary of the method: as §1
# [12] = test system: Human immunodeficiency virus 1; experiment: Reactivation of HIV-1 latent proviruses in Th17 resting memory T cells after PRC2 KD infected with vesicular stomatitis virus G-pseudotyped HIV-1 at 100 nM by FACS analysis relative to control; format: functional
# Summary of the method: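 Th17 cells were pretreated with 100 nM compound for 72 h, then infected with VSV-G-pseudotyped HIV-1 and cultured under low-cytokine conditions to force quiescence, with drug replenished every 72 h. On day 26 the drug was washed out and cells were induced with CD3/CD28 beads, IL-15 (50 ng/ml) or ConA (5 µg/ml). Nef and pSer175-CDK9 were read by FACS against DMSO-pretreated cells.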
# [13] = test system: Human immunodeficiency virus 1; experiment: Reactivation of HIV-1 latent proviruses in Th17 resting memory T cells by measuring pSer175 CDK9 level treated at 10 nM for 96 hrs by FACS analysis (reference value: 1.07%); format: functional
# [14] = test system: Human immunodeficiency virus 1; experiment: Reactivation of HIV-1 latent proviruses in Th17 resting memory T cells by measuring pSer175 CDK9 level treated at 100 nM for 96 hrs by FACS analysis (reference value: 1.07%); format: functional
# [15] = test system: Human immunodeficiency virus 1; experiment: Reactivation of HIV-1 latent proviruses in Th17 resting memory T cells by measuring pSer175 CDK9 level treated at 1 uM for 96 hrs by FACS analysis (reference value: 1.07%); format: functional; summary of the method: as §1
SMILES,Activity [1] [%],Activity [2] [%],Activity [3] [%],Activity [4] [%],Activity [5] [%],Activity [6] [%],Activity [7] [%],Activity [8],Activity [9] [%],Activity [10] [%],Activity [11] [%],Activity [12] [%],Activity [13] [%],Activity [14] [%],Activity [15] [%]
COc1cc2c(NC3CCN(C(C)C)CC3)nc(C3CCCCC3)nc2cc1OCCCN1CCCC1,35,~4,22,22.84,32.18,34.92,–,–,–,–,–,–,–,–,–
O=C(CCCCCCC(=O)Nc1ccccc1)NO [VORINOSTAT],–,–,–,–,–,–,~30,Active,–,–,–,–,–,–,–
CCN(c1cc(-c2ccc(CN3CCOCC3)cc2)cc(C(=O)NCc2c(C)cc(C)[nH]c2=O)c1C)C1CCOCC1 [TAZEMETOSTAT],20,~10,40,–,–,–,–,–,16.28,29.17,27.81,–,–,–,–
CCCc1cc(C)[nH]c(=O)c1CNC(=O)c1cc(-c2ccnc(N3CCN(C)CC3)c2)cc2c1cnn2C(C)C,20,~8,27,–,–,–,–,–,–,–,–,24.15,22.31,24.13,29.11

# — ChEMBL document CHEMBL5712893, “Multiple Histone Lysine Methyltransferases Are Required for the Establishment and Maintenance of HIV-1 Latency” (2017)
